Bioassay records as filed in PubChem.
An excerpt weighted towards active compounds, which were near 3.4% of everything screened.
UCH37 inh = human UCH37 deubiquitinating enzyme inhibition; purified proteasome/UCH37, Ub-AMC cleavage fluorescence; inhibition, % (concentration not given with the values); 330,000 tested, 0.33% active;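 active means mean inhibition over replicate wells above about 20%, limit read from the data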
Target sequence (Q9Y5K5 whole entry, looked up): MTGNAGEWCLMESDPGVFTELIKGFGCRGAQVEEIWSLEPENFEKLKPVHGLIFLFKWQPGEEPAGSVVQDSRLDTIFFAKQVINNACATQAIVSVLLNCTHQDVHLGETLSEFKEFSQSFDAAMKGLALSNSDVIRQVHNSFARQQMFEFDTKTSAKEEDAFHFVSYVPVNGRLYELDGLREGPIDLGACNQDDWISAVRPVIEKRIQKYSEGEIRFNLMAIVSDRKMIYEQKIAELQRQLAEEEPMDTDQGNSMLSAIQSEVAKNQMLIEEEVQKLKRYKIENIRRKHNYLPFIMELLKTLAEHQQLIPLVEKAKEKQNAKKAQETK
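Reagent: Ub-AMC substrate; assay system: Proteasome-associated human UCH37 deubiquitinase; controls: no-proteasome and no-compound wells; read-out: % inhibition of Ub-AMC cleavage fluorescence; timing: 30 min preincubation with enzyme, 25 min cleavage at room temperature; signal: AMC fluorescence from Ub-AMC cleavage, excitation 355 nm, emission 460 nm; buffer or medium: Tris-HCl pH 7.4 plus ovalbumin, ATP-MgCl2, DTT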
A3G deaminase = APOBEC3G (human) deaminase inhibition; Q9HC16; recombinant A3G, ssDNA deamination FAM/TAMRA fluorescence; inhibition, % at 20 µM; 330,000 tested, 0.28% active;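 active means inhibition of at least 40% at 20 µM, with no more than 30% in the related APOBEC3A deaminase screen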
APOBEC3A inh = inhibitors of human APOBEC3A DNA deaminase; P31941; recombinant A3A, FAM/TAMRA ssDNA deamination fluorescence; inhibition, % at 20 µM; 330,000 tested, 0.41% active; AID 493011;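 active means at least 40% inhibition at 20 µM here, with at most 30% in a related deaminase screen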
Target sequence (P31941 whole entry, looked up): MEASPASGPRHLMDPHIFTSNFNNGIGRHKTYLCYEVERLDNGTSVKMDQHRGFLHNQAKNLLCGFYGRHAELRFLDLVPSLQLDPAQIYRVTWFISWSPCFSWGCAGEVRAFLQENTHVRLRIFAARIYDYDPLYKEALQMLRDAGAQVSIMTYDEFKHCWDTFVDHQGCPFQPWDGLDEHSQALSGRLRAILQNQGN
AHR act = human AHR activation; P35869; activation, % at 5 µM; 320,000 tested, 2.5% active; AHR-responsive luciferase reporter cells, luminescence; in the data active means activation above about 47%
PolyA inh = yeast polyadenylation inhibition; S. cerevisiae SKY197-pL101 polyadenylation reporter, beta-gal luminescence; efflux-impaired pdr1/pdr3 knockout yeast; score 100 = 6 SD above DMSO; activity score, % at 12 µM; 300,000 tested, 0.02% active;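 active means lowest replicate activity score at least 50, where 100 means six control SD above control mean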;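 further: yeast exposed to compound for 9 h at 30 °C; higher score means more reporter readthrough which indicates perturbed polyadenylation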
Arr AP2 block = blocks beta-arrestin peptide binding to AP2 adaptin. FITC-arrestin peptide / GST-AP2 beads, flow cytometry; AP2 beta2 appendage carries R879A mutation. inhibition, % at 10 µM. 340,000 tested, 0.31% active. AID 504490;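 active means inhibition above a set limit, near 3 SD of compounds lacking own fluorescence, cut at about 54% in these data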
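System: GST-AP2 R879A bound to glutathione beads, E. coli-expressed. Also added: 50 nM FITC-arrestin peptide. Schedule: compound with beads 12 min RT, then probe 1 h RT. Signal: bead flow cytometry, FITC channel. Read-out basis: percent response.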
Numbers stand for hits; . = inactive; / = no result shown.

SMILES	UCH37 inh	A3G deaminase	APOBEC3A inh	AHR act	PolyA inh	Arr AP2 block
O=C(Nn1c(-c2ccc(Br)cc2)nc2ccccc2c1=O)c1ccc([N+](=O)[O-])cc1	.	.	.	62	.	.
NC(=O)NN=Cc1c(F)c(F)c(F)c(F)c1F	.	/	/	/	/	/
COc1ccc(Nc2nc(NCc3ccco3)nc(NN=Cc3ccccc3F)n2)cc1	.	/	/	/	/	/
Fc1ccc(-c2csc(NC3=NCCC3)n2)cc1	.	.	.	55	.	.
CC(C)(C)c1ccc(C(=O)NC(=S)NNC(=O)c2cccs2)cc1	.	/	/	74	.	.
COc1ccc(CC(=O)NN=C(C)c2cccnc2)cc1	.	/	/	/	/	/
CCOc1ccccc1-c1cc(C(=O)NN=Cc2ccc(O)c(OC)c2)c2ccccc2n1	.	/	/	/	/	/
N#Cc1ccccc1CSc1nc2ccc(NC(=O)c3ccccc3C(=O)O)cc2s1	.	.	.	50	.	.
Cc1ccc2c(c1)N=C(c1ccc(F)cc1)CO2	.	.	.	.	/	.
C=CCN1C(=O)N/C(=C/c2ccccc2OCC(=O)Nc2ccc(F)cc2)C1=O	.	.	.	.	.	.
O=C(NN=Cc1ccc(Br)cc1)c1cc[n+](Cc2ccccc2)cc1	.	/	/	/	/	/
COc1cccc(/C(N)=N/OC(=O)Cc2ccccc2[N+](=O)[O-])c1	.	.	.	60.5	.	.
Nn1c(SCc2ccc(F)cc2)nnc1-c1cccnc1	.	.	.	.	.	.
CCCNC(=O)C(=O)Nc1ccc(N(C)C)cc1	.	.	.	67.6	.	.
COCCCNC(=S)NN=Cc1ccc(OC)c(Br)c1	.	/	/	/	/	/
O=C(N/N=C/c1ccc2c(c1)OCO2)C1CC1	/	.	.	67	.	.
O=C(Nc1ccc(F)cc1)c1cccc2ccccc12	.	.	.	57	.	.
Cc1ccc2nc(CCc3ccc(N)cc3)[nH]c2c1	.	.	.	52	.	.
CN1CCN(/N=C/c2ccc(-c3ccccc3)cc2)CC1	/	.	.	.	.	.
COc1cccc(C=NN2CCN(c3ccc(Cl)cc3)CC2)c1OC	.	/	/	/	/	/
COc1cccc(C(=O)Nc2ccc3[nH]ncc3c2)c1	.	.	.	52.1	.	.
Cc1ccccc1NC(=S)c1nc2ccccc2[nH]1	.	/	/	47.0	.	.
O=S(=O)(c1ccccc1)c1ccccc1C=NO	.	/	/	/	/	/
Cc1nc2ccccc2c(=O)n1CCc1ccccc1	.	.	.	51	.	.
COc1ccccc1C(=O)N=c1sc2c(C)ccc(OC)c2n1C	.	.	.	62.4	.	.
SMILES	UCH37 inh	A3G deaminase	APOBEC3A inh	AHR act	PolyA inh	Arr AP2 block
CCOc1ccccc1N=Nc1c(C)[nH]n(C(N)=S)c1=O	.	.	.	65	.	.
CCc1[nH]nc(C(=O)NN=Cc2ccncc2)c1C	.	/	/	/	/	/
Cc1ccc(N2CC(C(=O)NN=Cc3cccc([N+](=O)[O-])c3)CC2=O)cc1 (stereo not drawn)	.	/	/	/	/	/
Clc1nc2c(-c3ccccc3)nnn2c2ccccc12	/	.	.	52.5	.	.
COc1ccccc1C=NNc1cc(C)nc(N2CCOCC2)n1	.	/	/	/	/	/
Cc1ccc(NC(=O)c2cc([N+](=O)[O-])ccc2NCc2cccnc2)cc1	.	.	.	75	.	.
CCOc1ccc(NC(=O)N2CCc3ccccc3C2)cc1	.	.	.	67	.	.
Cc1ccc(C(=O)ON=C(N)c2nonc2N)cc1	.	/	/	/	/	/
CCn1c(=O)cc(OCC(=O)N2CCCCCC2)c2ccccc21	.	.	.	.	.	.
CCn1c(=O)cc(OCC(=O)N2CCN(c3ccc(F)cc3)CC2)c2ccccc21	.	.	.	54.0	.	.
COc1ccccc1-c1nnc(N)s1	.	.	.	.	.	.
Cc1ccc2[nH]c(-c3cccc(F)c3)cc(=O)c2c1	.	.	.	50	.	.
CN(C)c1ccc(NC(=O)c2cccc(C(=O)Nc3ccc(N(C)C)cc3)n2)cc1	.	.	.	68.0	.	.
Cc1ccc(-n2nc(CC#N)c(C#N)c2N)cc1Cl	.	.	.	68	.	.
CCCCCCC(=O)Nc1nc(C)c(-c2csc(Nc3cc(OC)ccc3OC)n2)s1	.	.	.	67	.	.
CCCCOCCCNc1ncnc2c1[nH]c1ccccc12	.	.	.	.	.	.
N#C/C(=C\c1cccc2ccccc12)c1nn(-c2ccccc2)c(N)c1C#N	.	.	.	56	.	/
CCn1c(C)cc(/C=C2/SC(=S)N(CC(=O)O)C2=O)c1C	21	.	.	.	.	.
Cc1cccc(/C=N/NC(=O)Cc2ccc(Cl)cc2)c1O	/	.	.	52	.	.
CC1CN(C(=O)Nc2ccc3c(c2)OCO3)CC(C)O1 (stereo not drawn)	.	.	.	52	.	.
COc1cccc(NC(=O)C(=O)NCc2ccncc2)c1	.	.	.	53	.	.
CCCN1C(=O)C2(C(C(=O)c3ccc(C)o3)=C(O)C(=O)N2CCCN2CCOCC2)c2ccccc21 (stereo not drawn)	20.8	.	.	.	.	.
CC(=O)Nc1cccc(OCc2ccc(F)cc2)c1	.	.	.	.	.	.
O=c1c(C=NO)c(Nc2ccccc2)nc2ccccn12	.	/	/	/	/	/
CN(C)c1oc(/C=C/c2ccccc2)nc1C#N	.	.	.	50	.	.
SMILES	UCH37 inh	A3G deaminase	APOBEC3A inh	AHR act	PolyA inh	Arr AP2 block
Cc1cc(Cl)ccc1C(=O)C1CCCN(C(=O)c2cccnc2C)C1 (stereo not drawn)	.	.	.	.	.	.
CN(C1=C(NC(=O)c2ccccc2)C(=O)c2ccccc2C1=O)C1CCS(=O)(=O)C1 (stereo not drawn)	48.9	.	.	.	.	.
COc1cccc(Nc2nnc(SCc3nc4ccccc4s3)s2)c1	.	.	.	66.6	.	.
Brc1ccc(N=NNc2ccccc2)cc1	/	.	.	58	.	.
COc1cc(N2CCCC2)c(OC)cc1/C=C1/NC(=S)NC1=O	.	.	.	65.8	.	.
O=C(Nc1ccc2c(c1)OCO2)c1ccc([N+](=O)[O-])cc1[N+](=O)[O-]	.	.	.	72	.	.
CNc1nc(Nc2ccc([N+](=O)[O-])cc2)nc(OCC(F)(F)F)n1	.	.	.	62	.	.
CCOc1ccc(N=C2NC(=O)S/C2=C\c2ccc(N(C)C)cc2)cc1	.	.	.	62.2	.	.
Cc1ccc(-c2nc(SCC(=O)NCC3CCCO3)c(-c3ccc(C)cc3)[nH]2)cc1 (stereo not drawn)	.	.	.	54	.	.
c1ccc(-c2nnc(N3CCN(c4ccccc4)CC3)nc2-c2ccccc2)cc1	.	.	.	.	.	.
Cc1ccc(C(=O)N/C(=C\c2ccc(-c3cccc([N+](=O)[O-])c3)o2)C(=O)NC(C)(C)C)cc1	.	.	.	55.9	.	.
